The text below walks through data of ChEMBL document CHEMBL6071141, “In vitro and in vivo evaluation of Bombesin-MMAE conjugates for targeted tumour therapy” (Eur J Med Chem, 2024).

Active and inactive are the calls of the source. The calls are words filed in the database; no cut-off is given here. Numbered stars: 1 amine (or outer) side, 2 acyl side, 3 side chain; on linkers, the order of the positions; unused ones are H or OH. Bridge positions count the residues as written; N and C are the ends. Square brackets hold non-standard residues; d marks the D form. Peptide text beside a SMILES is read from it. I, II: the chains in the order shown. * marks the point of attachment. Hexanoyl(6-succinimido-3yl) = O=C1CC([*:1])C(=O)N1CCCCCC(=O)[*:2]; Trp(3a,7a-dihydro) = N[C@@H](CC1=CNC2C=CC=CC12)C(=O)O; Dolaproine = CO[C@@H]([C@@H]1CCCN1)[C@@H](C)C(=O)O; Dil = CC[C@H](C)[C@H](NC)[C@@H](CC(=O)O)OC; PABC = O=C(OCc1ccc(N[*:1])cc1)[*:2]; X3 = C[C@@H](N*)[C@@H](O)c1ccccc1; Cit = NC(=O)NCCC[C@H](N)C(=O)O; PEG4 = NCCOCCOCCOCCOCCC(=O)O; NMeV = CN[C@H](C(=O)O)C(C)C; Nle = CCCC[C@H](N)C(=O)O

Data set [1] can be described thus: Biodistribution in mouse xenografted with human PC-3 cells assessed as tumour environment incubated for 24 hrs by LC-HRMS. The class given is ADME, organism-based, Neoplasm. As to conditions: in vivo. An outline of the steps:
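Mice bearing PC-3 xenografts received a single 2 mg/kg i.p. dose. Blood, tumour, liver, kidneys, heart, lungs and pancreas were collected at 1, 6 and 24 h and pooled per group. Tissues were homogenised in water (1:2 w/v) and centrifuged. Released MMAE was measured by LC-HRMS and expressed as %ID/g (n = 3).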

The nature of data set [2]: Cytotoxicity against human MDA-MB-231 cells assessed as inhibition of cell growth incubated for 72 hrs and followed by treated with compound continued incubation for further 72 hrs (double treatment) after retreatment of compound by CellTiter 96 aqueous assay. The class given is toxicity, cell-based. An outline of the steps: (§1)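 PC-3 or MDA-MB-231 cells were treated the day after seeding with serial dilutions, from 2000 nM for conjugates and 100 nM for MMAE, for 72 h. Then the assay was stopped, or run 72 h more after a medium change (single) or re-treatment (double). Controls got 0.05 % DMSO. Read-out was MTS absorbance at 490 nm after 90 min. IC50 by non-linear regression; ≥2 experiments, triplicates.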

Data set [3] is described as follows: Metabolic stability in human plasma assessed as half life at 5 uM measured upto 24 hrs by LC-HRMS analysis. The class given is ADME, cell-free. An outline of the steps:
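Conjugates at 5 μM were incubated in human or mouse plasma at 37 °C, in duplicate. Samples were taken at t0, 0.25, 0.5, 1, 2, 4 and 24 h and quenched with 1 % formic acid in MeCN (2× volume). After centrifugation (14000 rpm, 4 °C), supernatants were diluted 1:1 with water and analysed by LC-HRMS.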

The subject of data set [4] is PC-3. Put plainly: Antitumor activity against human PC-3 cells xenografted in mouse assessed as reduction in tumour weight at 0.5 mg/kg, ip administered upto 23 days relative to control. The class given is functional. More on the design: scale not given: the % may be the effect or the level left. As to conditions: time <= 23 day. (In general: A xenograft is tissue or cells of one species grown in another, often human tumour cells in immunodeficient mice.)

Data set [5] concerns the target T1, Gastrin-releasing peptide receptor (Homo sapiens, UniProt P30550). The data set is described as follows: Displacement of 125 I- [Tyr4] from bombesin receptor 2 in human MDA-MB-231 cells assessed as inhibition by radioligand displacement assay. The class given is cell-based. Summed up: (§2)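 Competition binding on membrane preparations from PC-3 or MDA-MB-231 cells against ¹²⁵I-[Tyr⁴]-bombesin, with conjugates at 10 μM–10 pM. IC50 was taken as the concentration giving 50 % inhibition of tracer binding.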
(In general: In a radioligand displacement assay an active substance lowers the binding of a labelled ligand.)

Data set [6] in a line: Cytotoxicity against human cells MDA-MB-231 assessed as inhibition of cell growth incubated for 72 hrs by CellTiter 96 aqueous assay. The class given is toxicity, cell-based. The conditions noted are these: MDA-MB-231 cells. An outline of the steps:
as §1

Data set [7] in a line: Cytotoxicity against human PC-3 cells assessed as inhibition of cell growth incubated for 72 hrs and followed by treated with compound continued incubation for further 72 hrs (double treatment) after retreatment of compound by CellTiter 96 aqueous assay. The data set is classed as toxicity, cell-based. An outline of the steps: as §1
For data set [8], the system named is PC-3. Put plainly: Antitumor activity against human PC-3 cells xenografted in mouse assessed as reduction in tumour volume relative to control. The class given is functional. Also noted: scale not given: the % may be the effect or the level left. Summed up:
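Acute study in mice bearing subcutaneous PC-3 tumours. Single i.p. dose (0.1 mL) 9 days after inoculation, at a mean tumour volume of 62 mm³. Eight per group, randomized. Conjugates at 2 mg/kg MMAE-content, free MMAE at 1 mg/kg, in 5 % DMSO in water; solvent controls. Calliper volume V = ab²×π/6. Sacrifice at 20 % weight loss or 2000 mm³.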

The test system of data set [9] is PC-3. Put plainly: Antitumor activity against human PC-3 cells xenografted in mouse assessed as reduction in tumour size at 0.5 mg/kg, ip administered upto 23 days relative to control. The class given is functional. Also noted: scale not given: the % may be the effect or the level left. As to conditions: time <= 23 day. Summed up:
(§3)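 Chronic study in mice bearing subcutaneous PC-3 tumours. Dosing began 8 days after cell inoculation, at a mean tumour volume of 93 mm³. Seven per group, randomized. Four i.p. doses (0.1 mL) on days 8, 11, 16 and 23 of 0.5 mg/kg MMAE-content, in 5 % DMSO in water for injection; controls got solvent. Tumour volume by calliper, V = ab²×π/6.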

The nature of data set [10]: Cytotoxicity against human MDA-MB-231 cells assessed as inhibition of cell growth incubated with compound for 72 hrs followed by further incubated for 72 hrs (single treatment) by CellTiter 96 aqueous assay. The data set is classed as toxicity, cell-based. An outline of the steps: as §1
Data set [11] deals with T1, Gastrin-releasing peptide receptor. The data set is described as follows: Displacement of 125 I- [Tyr4] from bombesin receptor 2 in human PC-3 cells assessed as inhibition by radioligand displacement assay. The data set is classed as cell-based. Summed up: as §2
Data set [12] can be described thus: Toxicity in mouse xenografted with human PC-3 cells assessed as body weight loss at 1 mg/kg, ip administered relative to control. The class given is organism-based. As to conditions: in vivo, 2 mg/kg, in the assay text read “2 mg/kg” for “1 mg/kg”. Summed up: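 Toxicity in mice bearing subcutaneous PC-3 tumours after a single i.p. dose 9 days post-inoculation. Free drug at 1 mg/kg, conjugates at 2 mg/kg MMAE-content, in 5 % DMSO in water; solvent controls; eight per group. Body weight followed periodically. Endpoint at 20 % weight loss; behaviour (activity, coat, stool, paleness) also scored.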

A short description of data set [13]: Cytotoxicity against human PC-3 cells assessed as inhibition of cell growth incubated with compound for 72 hrs followed by further incubated for 72 hrs (single treatment) by CellTiter 96 aqueous assay. The data set is classed as toxicity, cell-based. An outline of the steps:
as §1

The subject of data set [14] is PC-3. Put plainly: Antitumor activity against human PC-3 cells xenografted in mouse assessed as inhibition in tumour growth at 0.5 mg/kg, ip administered upto 23 days. The class given is functional, organism-based. As to conditions: time <= 23.0 day. An outline of the steps:
as §3

Data set [15] is described as follows: Cytotoxicity against human PC-3 cells assessed as inhibition of cell growth incubated for 72 hrs by CellTiter 96 aqueous assay. The class given is toxicity, cell-based. Summed up: as §1
In data set [16] the test system is PC-3. Put plainly: Antitumor activity against human PC-3 cells xenografted with mouse assessed as median survival days at 2 mg/kg, ip (reference value: 33 days).

T1 sequence (P30550 whole entry): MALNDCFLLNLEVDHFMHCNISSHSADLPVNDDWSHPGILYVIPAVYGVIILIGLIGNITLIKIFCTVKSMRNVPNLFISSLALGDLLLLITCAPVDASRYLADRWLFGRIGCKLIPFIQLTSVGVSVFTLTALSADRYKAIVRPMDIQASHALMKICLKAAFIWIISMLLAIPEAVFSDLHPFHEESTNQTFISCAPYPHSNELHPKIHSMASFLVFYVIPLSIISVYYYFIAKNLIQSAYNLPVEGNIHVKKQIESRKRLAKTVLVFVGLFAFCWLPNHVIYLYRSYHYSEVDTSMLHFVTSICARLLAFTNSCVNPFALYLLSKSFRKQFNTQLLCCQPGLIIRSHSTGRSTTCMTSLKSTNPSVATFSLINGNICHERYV

With `CC[C@H](C)[C@@H]([C@@H](CC(=O)N1CCC[C@H]1[C@H](OC)[C@@H](C)C(=O)N[C@H](C)[C@@H](O)c1ccccc1)OC)N(C)C(=O)[C@@H](NC(=O)[C@H](C(C)C)N(C)C(=O)OCc1ccc(NC(=O)[C@H](CCCNC(N)=O)NC(=O)[C@@H](NC(=O)[C@H](CCC(=O)O)NC(=O)CCCCCN2C(=O)CC(SC[C@H](NC(C)=O)C(=O)NCCOCCOCCOCCOCCC(=O)N[C@H](Cc3ccccc3)C(=O)N[C@@H](CCC(N)=O)C(=O)N[C@@H](CC3=CNC4C=CC=CC34)C(=O)N[C@@H](C)C(=O)N[C@H](C(=O)NCC(=O)N[C@@H](Cc3c[nH]cn3)C(=O)N[C@@H](CC(C)C)[C@@H](O)CC(=O)N[C@@H](CC(C)C)C(N)=O)C(C)C)C2=O)C(C)C)cc1)C(C)C` (some centres not stated), the Drug uptake entry in [1] is listed as “Active”. Also, the IC50 (as a rule, the concentration at which inhibition is half-maximal) at 144 h was 43.3 nM in data set [2], 3.5 nM in [7], 42.3 nM in data set [10] and 4.8 nM in data set [13]. Further, the half-life (usually the time in which the quantity being followed falls by half) at 5 µM in data set [3] turned out to be 4.6 h. Moreover, the Activity is recorded as 41.6% in data set [4], 65.2% in [8], 59.8% in data set [9] and under 20% in data set [12]. Further, the half-maximal inhibitory concentration (IC50) in data set [5] was 69.5 nM; in [11], 59.4 nM. The IC50 at 72 h is 526 nM in [6] and 29.6 nM in data set [15]. For the same compound, the result in [14] was Active. The Survival in data set [16] stood at 49 days.

For `CC[C@H](C)[C@@H]([C@@H](CC(=O)N1CCC[C@H]1[C@H](OC)[C@@H](C)C(=O)N[C@H](C)[C@@H](O)c1ccccc1)OC)N(C)C(=O)[C@@H](NC(=O)[C@H](C(C)C)N(C)C(=O)OCc1ccc(NC(=O)[C@H](CCCNC(N)=O)NC(=O)CNC(=O)[C@H](CCC(=O)O)NC(=O)CCCCCN2C(=O)CC(SC[C@H](NC(C)=O)C(=O)NCCOCCOCCOCCOCCC(=O)N[C@H](Cc3ccccc3)C(=O)N[C@@H](CCC(N)=O)C(=O)N[C@@H](CC3=CSC4C=CC=CC34)C(=O)N[C@@H](C)C(=O)N[C@H](C(=O)NCC(=O)N[C@@H](Cc3c[nH]cn3)C(=O)N[C@@H](CC(C)C)[C@@H](O)CC(=O)N[C@@H](CC(C)C)C(N)=O)C(C)C)C2=O)cc1)C(C)C` (some centres not stated), the IC50 at 144 h in [2] amounted to 130 nM; in [7], 116 nM; in [10], 171 nM; in data set [13], 142 nM. For the same compound, the results for the IC50 in data set [5] and in data set [11] were 76.9 nM and 71.1 nM, respectively. In addition, the IC50 at 72 h in data set [6] came to 943 nM; in data set [15], 586 nM.

On to `CCCC[C@H](NC(=O)[C@H](CC(C)C)NC(=O)[C@H](Cc1c[nH]cn1)NC(=O)CNC(=O)[C@@H](NC(=O)[C@H](C)NC(=O)[C@H](CC1=CNC2C=CC=CC12)NC(=O)[C@H](CCC(N)=O)NC(=O)[C@H](CC(N)=O)NC(=O)CCOCCOCCOCCOCCNC(=O)[C@H](CSC1CC(=O)N(CCCCCC(=O)N[C@@H](CCC(=O)O)C(=O)N[C@H](C(=O)N[C@@H](CCCNC(N)=O)C(=O)Nc2ccc(COC(=O)N(C)[C@H](C(=O)N[C@H](C(=O)N(C)[C@@H]([C@@H](C)CC)[C@@H](CC(=O)N3CCC[C@H]3[C@H](OC)[C@@H](C)C(=O)N[C@H](C)[C@@H](O)c3ccccc3)OC)C(C)C)C(C)C)cc2)C(C)C)C1=O)NC(C)=O)C(C)C)C(N)=O` (some centres not stated) (I: Ac-C[PEG4]NQ[Trp(3a,7a-dihydro)]AVGHL[Nle]-NH2 / II: EV[Cit][PABC][NMeV]V[Dil][Dolaproine]-X3; linker I:1-II:N via Hexanoyl(6-succinimido-3yl)), for which the IC50 at 144 h in data set [2] is 52.7 nM; in data set [7], 12.6 nM; in data set [10] it was 60.1 nM; in [13], 18.2 nM. Also, the IC50 in data set [5] is 97.4 nM; in data set [11], 101 nM. The results for the IC50 at 72 h in data set [6] and in data set [15] were 344 nM and 64.1 nM, respectively.
